ChEMBL document CHEMBL1121740, “2-l-Rhamnopyranosyl[1,2,4]triazolo[1,5-a]pyridine. 4' and 3' Oxidation products. Synthesis and structure-activity relationships” (J Med Chem, 1981)
Values after ≈ are worked out from the molar mass of the structure shown.

What was measured:
[1] = Cytotoxic dose that inhibit multiplication of normal fibroblast cells (C3H cells); type: cell-based; details: mouse, read-out: CD50 (the source's name)
Method in brief: (§1)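 Growth assay on C3H mouse fibroblasts. 10⁴ cells are seeded per well, and different doses of product are added 24 h later. Cellular growth and morphology are examined on day +5.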

[2] = Cytotoxicity at 5 ug/mL against normal mouse fibroblasts (C3H cells) cells; type: cell-based
Method in brief: (§2)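 Colony-forming (plating efficiency) assay. 200 C3H or S+L- 3T3 FL cells per well, grown in McCoy's 5a with 10% heat-inactivated FCS. Various product concentrations are added 24 h after seeding. Colonies are stained with May Grunwald Giemsa and counted on day +9. Percent colony formation is taken relative to untreated control cells, set as 100% plating efficiency.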

[3] = Percent inhibition at 3 ug/mL for focus formation using MLV assay on S+L- cells; type: functional; details: Mus musculus
[4] = tested on: Murine leukemia virus; assay: Inhibitory dose against MSV titer in the absence of Murine leukemia virus on day +10; type: functional, Mus musculus; details: read-out: ID50 (the source's name)
Method in brief: (§3)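 MSV focus assay on C3H cells. 8 × 10⁴ cells are seeded per 60-mm dish and pretreated 24 h later with 20 µg/mL DEAE-dextran. Cells are infected with diluted MSV alone or MSV plus MuLV helper, with adsorption for 30 min at 37 °C. Filtered aqueous compound, diluted in medium, is added right after infection. Foci are counted on days 5 and 10. MSV titer was 7×10⁶.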

[5] = Percent inhibition at 5 ug/mL for focus formation using MLV assay on S+L- cells; type: functional; details: Mus musculus
[6] = Percent inhibition at 5 ug/mL for focus formation on day +10, using MSV assay on C3H cells without the addition of helper virus; type: functional; details: Mus musculus; method in brief: as §3
[7] = Cytotoxicity at 20 ug/mL against MSV transformed (S+L-cells) cells; type: cell-based; details: mouse; method in brief: as §2
[8] = Percent inhibition at 20 ug/mL for focus formation on day +10, using MSV assay on C3H cells without the addition of helper virus; type: functional; details: Mus musculus; method in brief: as §3
[9] = Cytotoxicity at 5 ug/mL against MSV transformed (S+L-cells) cells; type: cell-based; details: mouse; method in brief: as §2
[10] = Cytotoxic dose that inhibit multiplication of normal fibroblasts; details: mouse, read-out: CD50 (the source's name); method in brief: as §1
[11] = Percent inhibition at 10 ug/mL for focus formation using MLV assay on S+L- cells; type: functional; details: Mus musculus
[12] = Percent inhibition at 20 ug/mL for focus formation on day +5, using MSV assay on C3H cells without the addition of helper virus; type: functional; details: Mus musculus; method in brief: as §3
[13] = Toxic effect on S+L-cell colony formation; type: toxicity; details: mouse, S+L- cells; read-out: TD50 (the source's name)
Method in brief: (§4)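 S+L- (MSV-transformed 3T3 FL) cells grown in McCoy's 5a with 10% heat-inactivated fetal calf serum and antibiotics. Plating efficiency assay: 200 cells seeded per 35-mm well; product added at various concentrations 24 h after seeding. Colonies stained with May Grunwald Giemsa and counted on day +9. Colony formation expressed relative to untreated controls taken as 100% plating efficiency.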

[14] = Cytotoxicity at 10 ug/mL against MSV transformed (S+L-cells) cells; type: cell-based; details: mouse; method in brief: as §2
[15] = Percent inhibition at 20 ug/mL for focus formation on day +5, using MSV assay on C3H cells with optimal amount of helper virus; type: functional; details: Mus musculus; method in brief: as §3
[16] = Cytotoxicity at 10 ug/mL against normal mouse fibroblasts (C3H cells) cells; type: cell-based; method in brief: as §2
[17] = Percent inhibition at 3 ug/mL for focus formation on day +5, using MSV assay on C3H cells with optimal amount of helper virus; type: functional; details: Mus musculus; method in brief: as §3
[18] = Percent inhibition at 10 ug/mL for focus formation on day +5, using MSV assay on C3H cells with optimal amount of helper virus; type: functional; details: Mus musculus; method in brief: as §3
[19] = Percent inhibition at 10 ug/mL for focus formation on day +10, using MSV assay on C3H cells without the addition of helper virus; type: functional; details: Mus musculus; method in brief: as §3
[20] = Percent inhibition at 10 ug/mL for focus formation on day +5, using MSV assay on C3H cells without the addition of helper virus; type: functional; details: Mus musculus; method in brief: as §3
[21] = Cytotoxicity at 20 ug/mL against normal mouse fibroblasts (C3H cells) cells; type: cell-based; method in brief: as §2
[22] = Percent inhibition at 5 ug/mL for focus formation on day +5, using MSV assay on C3H cells without the addition of helper virus; type: functional; details: Mus musculus; method in brief: as §3
[23] = Percent inhibition at 5 ug/mL for focus formation on day +5, using MSV assay on C3H cells with optimal amount of helper virus; type: functional; details: Mus musculus; method in brief: as §3
[24] = Percent inhibition at 3 ug/mL for focus formation on day +10, using MSV assay on C3H cells without the addition of helper virus; type: functional; details: Mus musculus; method in brief: as §3
[25] = Percent inhibition at 3 ug/mL for focus formation on day +5, using MSV assay on C3H cells without the addition of helper virus; type: functional; details: Mus musculus; method in brief: as §3
[26] = Percent inhibition at 30 ug/mL for focus formation on day +5, using MSV assay on C3H cells without the addition of helper virus; type: functional; details: Mus musculus; method in brief: as §3
[27] = Percent inhibition at 30 ug/mL for focus formation on day +10, using MSV assay on C3H cells without the addition of helper virus; type: functional; details: Mus musculus; method in brief: as §3
[28] = Percent inhibition at 100 ug/mL for focus formation on day +10, using MSV assay on C3H cells without the addition of helper virus; type: functional; details: Mus musculus; method in brief: as §3
[29] = Cytotoxicity at 50 ug/mL against normal mouse fibroblasts (C3H cells) cells; type: cell-based; method in brief: as §2
[30] = Cytotoxicity at 250 ug/mL against MSV transformed (S+L-cells) cells; type: cell-based; details: mouse; method in brief: as §2
[31] = Percent inhibition at 50 ug/mL for focus formation on day +5, using MSV assay on C3H cells without the addition of helper virus; type: functional; details: Mus musculus; method in brief: as §3
[32] = Cytotoxicity at 100 ug/mL against normal mouse fibroblasts (C3H cells) cells; type: cell-based; method in brief: as §2
[33] = Percent inhibition at 50 ug/mL for focus formation on day +10, using MSV assay on C3H cells without the addition of helper virus; type: functional; details: Mus musculus; method in brief: as §3
[34] = Toxic effect on C3H cell colony formation; type: toxicity, cell-based; details: mouse, C3H cells; read-out: TD50 (the source's name); method in brief: as §2
[35] = Toxic effect on S+L- cell colony formation; type: toxicity; details: mouse, S+L- cells; read-out: TD50 (the source's name); method in brief: as §4
[36] = Inhibitory action of Murine leukemia virus titer on S+L-cell in presence of the compound; type: functional; details: Mus musculus; read-out: ID50 (the source's name)
[37] = Percent inhibition at 50 ug/mL for focus formation on day +5, using MSV assay on C3H cells with optimal amount of helper virus; type: functional; details: Mus musculus; method in brief: as §3
[38] = Percent inhibition at 100 ug/mL for focus formation on day +5, using MSV assay on C3H cells without the addition of helper virus; type: functional; details: Mus musculus; method in brief: as §3
[39] = Percent inhibition at 100 ug/mL for focus formation on day +5, using MSV assay on C3H cells with optimal amount of helper virus; type: functional; details: Mus musculus; method in brief: as §3
[40] = Percent inhibition at 30 ug/mL for focus formation on day +5, using MSV assay on C3H cells with optimal amount of helper virus; type: functional; details: Mus musculus; method in brief: as §3
[41] = Cytotoxicity at 100 ug/mL against MSV transformed (S+L-cells) cells; type: cell-based; details: mouse; method in brief: as §2
[42] = Cytotoxicity at 250 ug/mL against normal mouse fibroblasts (C3H cells) cells; type: cell-based; method in brief: as §2
[43] = Percent inhibition at 50 ug/mL for focus formation using MLV assay on S+L- cells; type: functional; details: Mus musculus
[44] = Percent inhibition at 30 ug/mL for focus formation using MLV assay on S+L- cells; type: functional; details: Mus musculus
[45] = Cytotoxicity at 50 ug/mL against MSV transformed (S+L-cells) cells; type: cell-based; details: mouse; method in brief: as §2
[46] = Percent inhibition at 100 ug/mL for focus formation using MLV assay on S+L- cells; type: functional; details: Mus musculus
[47] = Percent inhibition at 2.5 ug/mL for focus formation on day +5, using MSV assay on C3H cells with optimal amount of helper virus; type: functional; details: Mus musculus; method in brief: as §3
[48] = Percent inhibition at 200 ug/mL for focus formation using MLV assay on S+L- cells; type: functional; details: Mus musculus
[49] = Percent inhibition at 200 ug/mL for focus formation on day +10, using MSV assay on C3H cells without the addition of helper virus; type: functional; details: Mus musculus; method in brief: as §3
[50] = Percent inhibition at 200 ug/mL for focus formation on day +5, using MSV assay on C3H cells with optimal amount of helper virus; type: functional; details: Mus musculus; method in brief: as §3
[51] = Percent inhibition at 200 ug/mL for focus formation on day +5, using MSV assay on C3H cells without the addition of helper virus; type: functional; details: Mus musculus; method in brief: as §3

C[C@@H]1O[C@@H](c2nc3c([N+](=O)[O-])cccn3n2)[C@H](O)[C@H](O)[C@@H]1O
CC50 [1]: 400 µg/mL (≈ 1290 µM)

C[C@@H]1O[C@@H](c2nc3c([N+](=O)[O-])cccn3n2)[C@H](O)[C@H](O)[C@H]1O
CC50 [1]: 500 µg/mL (≈ 1610 µM)

CC1OC(c2nc3c([N+](=O)[O-])cccn3n2)=CC(O)C1O (stereo unspecified)
Colony formation [2]: 71.5%
inhibition at 3 µg/mL [3]: 30%
IC50 [4]: 9 µg/mL (≈ 30.8 µM)
inhibition at 5 µg/mL [5]: 50%
inhibition at 5 µg/mL [6]: 30%
Colony formation [7]: 0%
inhibition at 20 µg/mL [8]: 70%
Colony formation [9]: 49%
CC50 [10]: 62.5 µg/mL (≈ 214 µM)
inhibition at 10 µg/mL [11]: 82.5%
inhibition at 20 µg/mL [12]: 91%
CC50 [13]: 5 µg/mL (≈ 17.1 µM)
Colony formation [14]: 18%
inhibition at 20 µg/mL [15]: 76%
Colony formation [16]: 27%
inhibition at 3 µg/mL [17]: 39%
inhibition at 10 µg/mL [18]: 50%
inhibition at 10 µg/mL [19]: 58%
inhibition at 10 µg/mL [20]: 64%
Colony formation [21]: 2%
inhibition at 5 µg/mL [22]: 44%
inhibition at 5 µg/mL [23]: 26%
inhibition at 3 µg/mL [24]: 0%
inhibition at 3 µg/mL [25]: 15%

CC1OC(c2nc3c([N+](=O)[O-])cccn3n2)C(O)C(O)C1=O (stereo unspecified)
inhibition at 30 µg/mL [26]: 35%
inhibition at 30 µg/mL [27]: 0%
IC50 [4]: 145 µg/mL (≈ 470 µM)
inhibition at 100 µg/mL [28]: 42%
Colony formation [29]: 109%
Colony formation [30]: 0%
inhibition at 50 µg/mL [31]: 54%
Colony formation [32]: 76%
inhibition at 50 µg/mL [33]: 14%
CC50 [34]: 150 µg/mL (≈ 487 µM)
CC50 [35]: 73 µg/mL (≈ 237 µM)
IC50 [36]: 43 µg/mL
inhibition at 50 µg/mL [37]: 46%
inhibition at 100 µg/mL [38]: 67%
inhibition at 100 µg/mL [39]: 78%
inhibition at 30 µg/mL [40]: 31%
Colony formation [41]: 25%
Colony formation [42]: 21%
inhibition at 50 µg/mL [43]: 55%
inhibition at 30 µg/mL [44]: 35%
Colony formation [45]: 81%
inhibition at 100 µg/mL [46]: 80%

O=[N+]([O-])c1cccn2nc([C@@H]3O[C@H](CO)[C@@H](O)[C@H]3O)nc12
Colony formation [9]: 79.6%
Colony formation [14]: 46%
inhibition at 2.5 µg/mL [47]: 47%
inhibition at 5 µg/mL [23]: 62%

CC1OC(c2nc3c(N)cccn3n2)C(O)C(O)C1O (stereo unspecified)
inhibition at 200 µg/mL [48]: 50%
inhibition at 200 µg/mL [49]: 0%
inhibition at 200 µg/mL [50]: 11%
Colony formation [30]: 94%
Colony formation [32]: 115%
IC50 [36]: 200 µg/mL
inhibition at 200 µg/mL [51]: 0%
Colony formation [41]: 83%
Colony formation [42]: 108%
